The list is not random: actives were taken first. Their share in the collection is about 0.55%.
OXTR agonist: activates the human oxytocin receptor; 320,000 tested, 0.32% active; CHO-OTR cells, Fluo-8 calcium fluorescence; normalized: DMSO 0%, oxytocin 100%; activation, % at 3 µM; P30559;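 active = activation above the mean of all tested compounds plus 3 SD, cutoff set per screening run, cut at about 20% in these data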;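 also: peak over basal fluorescence ratio from a 100 s FLIPR kinetic read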
Target sequence (P30559 whole entry, looked up): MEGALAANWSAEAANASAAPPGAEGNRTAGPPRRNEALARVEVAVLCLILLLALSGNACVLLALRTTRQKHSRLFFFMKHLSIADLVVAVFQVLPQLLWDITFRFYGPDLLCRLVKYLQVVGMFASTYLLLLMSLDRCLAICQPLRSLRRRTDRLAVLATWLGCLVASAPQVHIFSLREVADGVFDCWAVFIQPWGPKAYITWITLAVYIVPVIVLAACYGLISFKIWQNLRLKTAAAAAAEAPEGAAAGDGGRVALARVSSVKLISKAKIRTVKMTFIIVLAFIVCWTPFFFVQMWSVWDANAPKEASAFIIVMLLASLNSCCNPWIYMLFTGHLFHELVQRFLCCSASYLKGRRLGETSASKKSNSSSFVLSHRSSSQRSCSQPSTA
TRPN1 ag: activates the zebrafish TRPN1 channel; activation, % at 3 µM; AID 1424; 220,000 tested, 0.18% active; HEK293 zebrafish TRPN1-YFP, Fluo-8 calcium fluorescence; 100% = response to 87 µM carbachol;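 active = activation above its plate's cutoff, the mean activation of test wells on that plate plus 3 SD, cut at about 19% in these data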;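 also: 0% = DMSO alone and 100% = 87 µM carbachol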
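Material: zebrafish TRPN1-YFP in HEK293 cells. Doses: one dose of 3 µM, 0.3% DMSO. Incubation: dye 1 h 37 °C plus 30 min RT. Measured by: intracellular calcium fluorescence with Fluo-8.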
V1aR counter: V1a receptor agonism, counter-screen for OXTR agonists | CHO-V1R cells, Fluo-8 calcium fluorescence, agonist mode; 0% DMSO, 100% 3 nM vasopressin | activation, % at 3 µM | 320,000 tested, 0.25% active | P37288;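 active = activation above the mean activation of all tested compounds plus 3 SD, per screening run, cut at about 20% in these data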;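 also: signal is peak over basal fluorescence ratio across a 100 second FLIPR read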
TRPML3 agonist: human mucolipin-3 channel agonism. activation, % at 3 µM. Q8TDD5. 220,000 tested, 0.29% active. HEK293 TRPML3-YFP, Fluo-8 calcium fluorescence; 100% = the carbachol control signal;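 active = activation above its plate's cutoff, the mean activation of the plate's test wells plus 3 SD, cut at about 12% in these data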;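 also: 0% = DMSO only wells and 100% = carbachol wells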
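Material: HEK293 cells stably carrying human TRPML3-YFP; compound dosing: single dose, 3 µM final nominal compound, 0.3% DMSO final; incubation: 1-h 37 °C dye load, 5-s basal, 120-s post-compound reads; technique: Fluo-8 intracellular calcium fluorescence, excitation 470-495 nm, emission 515-575 nm; read-out basis: percent activation from peak-to-basal fluorescence ratio, scaled between DMSO and carbachol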
OXTR potentiate: potentiators of human oxytocin receptor; 320,000 tested, 0.061% active; activation, % at 3 µM; P30559; CHO-OTR cells, Fluo-8 calcium fluorescence, potentiator mode; 0% = oxytocin EC15, 100% = EC100; AID 2445;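 active = activation above that plate's cutoff, the mean activation of tested compounds plus 3 SD, cut at about 6.6% in these data, passing the limit was not always enough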;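 also: 100% uses oxytocin at 75 nM as the full agonist control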
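System: human OTR in CHO cells / Also added: sub-maximal oxytocin, roughly EC15 / Control set: EC15 oxytocin low, 75 nM oxytocin high / Schedule: 6 min compound pre-incubation at room temperature, 100 s kinetic read / Compound: single-point 3.0 µM / Replication: singlicate / Technique: Fluo-8 calcium dye fluorescence / Read-out basis: % activation of max/min ratio relative to oxytocin controls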
OXTR ag confirm: human OXTR agonism, confirmation; shares compounds with OXTR agonist; CHO-OTR cells, Fluo-8 calcium fluorescence, agonist; activation, % at 3 µM; 390 tested, 20% active; AID 434963;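 active = mean activation above about 20% derived from the earlier single-dose screen, limit read from the data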;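 also: peak over minimum fluorescence ratio per well during a 100 second FLIPR read; 0% = DMSO alone and 100% = oxytocin high control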
V1R ag counter 3x: counter-screen for oxytocin receptor agonists: V1a receptor agonists | shares compounds with OXTR agonist | activation, % at 3 µM | 390 tested, 10% active | AID 434991 | CHO-V1R cells, Fluo-8 calcium fluorescence, agonist;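 active = mean activation over triplicate exceeds the hit threshold set in the earlier primary screen, cut at about 20% in these data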;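 also: peak over basal fluorescence ratio within a 100 second read; 0% = DMSO alone and 100% = 3 nM vasopressin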
OXTR pot confirm: human OXTR potentiation, confirmation. shares compounds with OXTR potentiate. CHO-OTR cells, Fluo-8 calcium fluorescence; scaled from low-dose to maximal oxytocin. activation, % at 3 µM. 180 tested, under 10 active;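 active = mean percent activation over triplicates above a cutoff set from solvent-only control plates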;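 also: compounds tested in the presence of an EC15 dose of oxytocin; 0% = EC15 oxytocin with DMSO and 100% = EC100 oxytocin with DMSO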
The depositor's hits bear a star; nt = not tested or not shown.

SMILES	OXTR agonist	TRPN1 ag	V1aR counter	TRPML3 agonist	OXTR potentiate	OXTR ag confirm	V1R ag counter 3x	others
O=C1c2nccnc2C(=O)N1c1ccc(F)cc1	1	1	1	1	10*	nt	nt	OXTR pot confirm=-1
Fc1cc2[nH]c(=S)[nH]c2c(Br)c1N1CCSCC1	0	nt	-1	nt	-13	nt	nt
COc1ccccc1Oc1ccc2c(c1)C(=O)N(c1ccc(O)cc1)C2=O	26*	1	7	1	-18	1	4
Cc1cc(N2CCCCC2)nc(NCc2ccccc2)n1	25*	47*	15	6	-21	11	13
COc1ccc(C2(C)NC(=O)N(CC(=O)Nc3cccnc3Cl)C2=O)cc1 (stereo not given)	7	nt	5	nt	-3	nt	nt
CCC1(c2ccc(F)cc2)NC(=O)N(CC(=O)N2c3ccccc3CC2C)C1=O (stereo not given)	29*	nt	19	nt	-11	15	11
O=C(/C=C/c1ccco1)OCC(=O)c1ccc(OC(F)F)cc1	-2	nt	1	nt	-6	nt	nt
CC(=O)Nc1ccc(CN2CCCC(C(=O)c3ccc(C(F)(F)F)cc3)C2)cc1 (stereo not given)	1	1	2	1	-5	nt	nt
Cc1ccc(NC(=O)CNC(=O)C2CCCCC2)nc1	0	nt	0	nt	-5	nt	nt
Cc1cc(C)nc(-n2nc(C)c(Sc3ccc(F)cc3)c2N)n1	-2	-2	-1	0	11*	nt	nt	OXTR pot confirm=-7
Clc1ccc2c(c1)C(N1CCNCC1)Cc1ccccc1S2 (stereo not given)	29*	16	12	2	-18	21*	7
CCC1CC(C(=O)Nc2ccccc2)C(=O)O1 (stereo not given)	0	nt	0	nt	2	nt	nt
Clc1cccc2c1Sc1ccccc1CC2N1CCNCC1 (stereo not given)	22*	-1	16	1	-7	8	5
Cc1c(C(=O)N2CCCCC2)c(S(=O)(=O)NCCc2ccc(Cl)cc2)c(C)n1C	0	nt	0	nt	-3	nt	nt
CC(C)(C)N(NC(=O)c1ccccc1)C(=O)c1ccc(C(=O)N(NC(=O)c2ccccc2)C(C)(C)C)cc1	0	0	1	1	-7	nt	nt
O=C(NCC1CCN(Cc2cccc(Cl)c2)CC1)Nc1ccc(Cl)cc1	23*	nt	19	nt	-21	5	6
CCOc1ccc(-n2cnc3scc(-c4ccc(OC)c(OC)c4)c3c2=O)cc1	-2	0	-1	0	11*	nt	nt	OXTR pot confirm=-3
O=C(COc1ccc(-c2nnco2)cc1)NCc1ccccc1Cl	1	-1	0	-1	-1	nt	nt
CCN(CC)c1ccc(/C=C/c2nc3ccccc3s2)cc1	7	4	6	3	-12	nt	nt
N#C/C(=C\c1ccc(N2CCOCC2)o1)c1nc2ccccc2[nH]1	43*	2	16	2	-23	176*	259*
COc1ccc(S(=O)(=O)N2CCCC2)cc1Br	1	nt	0	nt	0	nt	nt
Cc1cccc(OCC(O)Cn2c(=N)n(Cc3ccccc3)c3ccccc32)c1 (stereo not given)	31*	-1	18	-1	-13	7	6
CC1(C(=O)NC(=S)NNC(=O)c2ccncc2)CCCCC1	10	7	19	8	-16	nt	nt
CCN(CC)S(=O)(=O)c1cc(NC(=O)c2ccc(-n3cncn3)c([N+](=O)[O-])c2)ccc1C	6	nt	12	nt	-10	nt	nt
CCN1CCN(CC(=O)Nc2ccc(C(C)=O)cc2)CC1	3	nt	2	nt	-13	nt	nt
SMILES	OXTR agonist	TRPN1 ag	V1aR counter	TRPML3 agonist	OXTR potentiate	OXTR ag confirm	V1R ag counter 3x	others
Cc1[nH]n(-c2ccc(Cl)cc2)c(=O)c1C=Nc1ccc(S(=O)(=O)N2CCOCC2)cc1	22*	1	0	1	-11	1	0
N#C/C(=C\c1ccncc1)c1nc2ccccc2[nH]1	nt	0	nt	1	nt	nt	nt
COc1ccc(C(=O)CSc2nnc(Cn3cnc4ccccc43)o2)cc1	20*	8	15	4	-23	10	10
COc1ccc(-n2c(O)c(/C=N/NS(=O)(=O)c3ccc(C)cc3)c3ccccc3c2=O)cc1OC	32*	-1	9	1	-16	15	13
O=C(NNC(=O)c1ccc[nH]1)c1cccc(C(F)(F)F)c1	-1	nt	-1	nt	-7	nt	nt
Cc1cnc(NC(=O)Cc2ccc(Br)cc2)s1	-2	nt	1	nt	-5	nt	nt
c1ccc(COc2ccc(OCCCNC3CCCC3)cc2)cc1	21*	1	13	2	-16	13	2
Cc1ccccc1CS(=O)(=O)Cc1ccc(C(=O)NCCc2ccccc2)o1	5	nt	8	nt	-6	nt	nt
COc1ccccc1Nc1nc(-c2ccccc2)nc2ccccc12	-2	1	0	1	-7	nt	nt
c1ccc(CNc2cncnc2)cc1	0	nt	1	nt	2	nt	nt
COc1ccc(CCNCC(O)Cn2c3ccccc3c3ccccc32)cc1OC (stereo not given)	23*	6	15	4	-11	24*	4
Cc1ccccc1COC(=O)CCCC1=NS(=O)(=O)c2ccccc2N1	24*	nt	17	nt	-15	17	14
CC1(c2ccc([N+](=O)[O-])cc2)NC(=O)N(CC(=O)Nc2cccnc2Cl)C1=O (stereo not given)	21*	nt	18	nt	-15	8	9
N#C/C(=C(/O)c1ccc(Cl)c([N+](=O)[O-])c1)c1nc2ccccc2[nH]1	26*	10	8	3	-6	4	6
CCC(=O)Nc1cccc(NC(=S)NC(=O)Cc2ccccc2)c1	2	0	4	0	-13	nt	nt
Cc1cc(=O)oc2cc(NC(=O)C(C)N3C(=O)C4CCCCC4C3=O)ccc12 (stereo not given)	1	nt	1	nt	3	nt	nt
CCOC(=O)N1CCN(C(=O)C2CCN(C(=O)Nc3ccccc3)CC2)CC1	2	nt	2	nt	11*	nt	nt	OXTR pot confirm=3
Cc1ccc(C2(C)NC(=O)N(CC(=O)Nc3cccnc3Cl)C2=O)cc1 (stereo not given)	7	4	8	1	-12	nt	nt
CC[C@@]1(O)C(=O)OCc2c1cc1n(c2=O)Cc2cc3c(N)cccc3nc2-1	0	nt	0	nt	15*	nt	nt	OXTR pot confirm=-3
O=C(CSc1nnc(-c2c[nH]c3ccccc23)o1)NCC1CCCO1 (stereo not given)	3	nt	1	nt	2	nt	nt
Cc1ccccc1NC(=O)c1nnn(-c2ccc3c(c2)OCCO3)c1N	21*	nt	9	nt	-16	2	2

Screening results from PubChem BioAssay.
